Source: PMC10209631 (RSC Advances, 2023)
Read-outs that look alike come from different tables or passages of the source.

Tests used:
HepG2 = experiment: Antiproliferative activity; type: cell-based; details: Homo sapiens, HepG2, 48 h, read-out: antiproliferative activity IC50, HepG2
[1] = test system: normal fibroblasts (WI-38); experiment: Cytotoxicity; details: for IC50: read-out: IC50, normal fibroblasts WI-38; for selectivity index (SI): SI = WI-38 IC50/IC50 against cancer cells; for toxicity to the normal fibroblasts (in words): WI-38 versus cancer cells
MCF-7 cells [2] = experiment: Cell cycle analysis; type: cell-based, human; details: MCF7, IC50 concentration, 48 h
MCF-7 cells [3] = experiment: Apoptosis assay by annexin V-PI; type: cell-based, human; details: MCF7, IC50 concentration, 48 h; for necrotic cells (upper left quadrant, UL): DMSO 0.1%
Outline: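 MCF-7 cells seeded at 1 × 10⁵ cells per mL and held overnight at 37 °C, 5% CO₂. Test compound or DMSO added in fresh medium for 48 h. Cells trypsinized, washed twice in PBS, and stained 15 min with annexin V-FITC plus propidium iodide in binding buffer. Flow cytometry scored early apoptotic (LR), late apoptotic (UR) and necrotic (UL) quadrants.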

Row | Compound | IC50 (HepG2) | IC50 ([1]; Homo sapiens, WI-38, 48 h) | selectivity index (SI) [1] | also measured
1 | COc1cccc2c1C(=O)c1c(O)c3c(c(O)c1C2=O)C[C@@](O)(C(=O)CO)C[C@@H]3O[C@H]1C[C@H](N)[C@H](O)[C@H](C)O1 [DOX, Doxorubicin, reference compound] | 4.5 ± 0.2 µM |  |  | 
2 | N#CC(=Cc1ccc(Cl)cc1Cl)C(=O)Nc1nnc(NC(=O)c2ccccc2)s1 [Compound 7a, N-(5-(2-Cyano-3-(2,4-dichlorophenyl)acrylamido)-1,3,4-thiadiazol-2-yl)benzamide] | 6.34 ± 0.9 µM | 9.18 ± 3.6 µM | 1.5 | toxicity to the normal fibroblasts (in words) [1]: toxic to the normal fibroblasts
3 | N#CC(C(=O)Nc1nnc(NC(=O)c2ccccc2)s1)=C1Nc2ccccc2N1 [Compound 18, N-(5-(2-Cyano-2-(1,3-dihydro-2H-benzo[d]imidazole-2-ylidene)acetamido)-1,3,4-thiadiazol-2-yl)benzamide] | 47.3 ± 8.2 µM | > 100 µM | 1.5 | 
4 | N#CC(C(=O)Nc1nnc(NC(=O)c2ccccc2)s1)=C1SC(=O)CN1c1ccccc1 [Compound 12, N-(5-(2-Cyano-2-(5-oxo-3-phenylthiazolidin-2-ylidene)acetamido)-1,3,4-thiadiazol-2-yl)benzamide] | 69.5 ± 6.5 µM | > 100 µM |  | 
5 | N#CC(=Cc1ccc([N+](=O)[O-])cc1)C(=O)Nc1nnc(NC(=O)c2ccccc2)s1 [Compound 7e, N-(5-(2-Cyano-3-(4-nitrophenyl)acrylamido)-1,3,4-thiadiazol-2-yl)benzamide] | 56.3 ± 7.8 µM | 23.4 ± 3.6 µM | 0.4 | 
6 | N-(5-(2-Cyano-2-(4,6-dioxo-1-phenylpiperidin-2-ylidene)acetamido)-1,3,4-thiadiazol-2-yl)benzamide [Compound 13] |  |  | 0.5 | IC50 ([1]; MTT, 48 h, mean ±SEM, three independent experiments): 23.6 ± 3.2 µM
7 | N#CC(C(=O)Nc1nnc(NC(=O)c2ccccc2)s1)=C1Nc2ccccc2O1 [Compound 19, N-(5-(2-(Benzo[d]oxazol-2(3H)-ylidene)-2-cyanoacetamido)-1,3,4-thiadiazol-2-yl)benzamide] | 19.4 ± 1.5 µM | 60.3 ± 3.7 µM | 6.1 | cells arrested at G2/M (MCF-7 cells [2]; DMSO 4.6%): 23.3%; necrotic cells (upper left quadrant, UL) (MCF-7 cells [3]): 15%; early apoptosis (lower-right quadrant, LR) (MCF-7 cells [3]; DMSO 3.2%): 15%
8 | N#CC(C(=O)Nc1nnc(NC(=O)c2ccccc2)s1)=C1SCCN1c1ccccc1 [Compound 14, N-(5-(2-Cyano-2-(3-phenylthiazolidin-2-ylidene)acetamido)-1,3,4-thiadiazol-2-yl)benzamide] | > 100 µM | 53.8 ± 3.4 µM | 0.8 | 
9 | O=C(Nc1nnc(NC(=O)c2cc3ccccc3oc2=O)s1)c1ccccc1 [Compound 5, N-(5-Benzamido-1,3,4-thiadiazol-2-yl)-2-oxo-2H-chromene-3-carboxamide] | 63.9 ± 8.9 µM | 91.2 ± 4.6 µM | 1.5 | 
10 | COc1cc(C=C(C#N)C(=O)Nc2nnc(NC(=O)c3ccccc3)s2)ccc1O [Compound 7f, N-(5-(2-Cyano-3-(4-hydroxy-3-methoxyphenyl)acrylamido)-1,3,4-thiadiazol-2-yl)benzamide] | 21.3 ± 3.7 µM | 14.5 ± 0.3 µM | 0.9 | 
11 | N#CC(=Cc1cccs1)C(=O)Nc1nnc(NC(=O)c2ccccc2)s1 [Compound 7d, N-(5-(2-Cyano-3-(thiophen-2-yl)acrylamido)-1,3,4-thiadiazol-2-yl)benzamide] | 66.1 ± 3.5 µM | 12.3 ± 1.2 µM | 0.4 | toxicity to the normal fibroblasts (in words) [1]: toxic to the normal fibroblasts
12 | N=c1oc2ccccc2cc1C(=O)Nc1nnc(NC(=O)c2ccccc2)s1 [Compound 4, N-(5-Benzamido-1,3,4-thiadiazol-2-yl)-2-imino-2H-chromene-3-carboxamide] | 48.5 ± 2.9 µM | 29.4 ± 2.2 µM | 1.3 | toxicity to the normal fibroblasts (in words) [1]: toxic to the normal fibroblasts
13 | N#CC(=Cc1ccc(Cl)cc1)C(=O)Nc1nnc(NC(=O)c2ccccc2)s1 [Compound 7b, N-(5-(3-(4-Chlorophenyl)-2-cyanoacrylamido)-1,3,4-thiadiazol-2-yl)benzamide] | 14.7 ± 2.1 µM | 42.1 ± 2.7 µM | 2.4 | 
14 | N#CC(C(=O)Nc1nnc(NC(=O)c2ccccc2)s1)C(=S)Nc1ccccc1 (centres unmarked) [Compound 16, N-(5-(2-Cyano-3-(phenylamino)-3-thioxopropanamido)-1,3,4-thiadiazol-2-yl)benzamide] | 14.7 ± 2.3 µM | 85.9 ± 1.9 µM | 4.1 | 
15 | Nc1nnc(NC(=O)c2ccccc2)s1 [Compound 2, N-(5-Amino-1,3,4-thiadiazol-2-yl)benzamide] | 14.1 ± 1.5 µM | 17.6 ± 4.1 µM | 1.0 | 
16 | N#Cc1c(Nc2ccccc2)n2nc(NC(=O)c3ccccc3)sc2nc1=O [Compound 15, N-(6-Cyano-7-oxo-5-(phenylamino)-7H-[1,3,4]thiadiazolo[3,2-a]pyrimidin-2-yl)benzamide] | 16.8 ± 1.7 µM | 19.4 ± 1.5 µM | 1.4 | 
17 | N#CC(C(=O)Nc1nnc(NC(=O)c2ccccc2)s1)=C1Oc2cccnc2O1 [Compound 20, N-(5-(2-([1,3]dioxolo[4,5-b]pyridin-2-ylidene)-2-cyanoacetamido)-1,3,4-thiadiazol-2-yl)benzamide] | 29.6 ± 3.1 µM | 42.7 ± 2.7 µM | 1.5 | 
18 | CSC(SC)=C(C#N)C(=O)Nc1nnc(NC(=O)c2ccccc2)s1 [Compound 17, N-(5-(2-Cyano-3,3-bis(methylthio)acrylamido)-1,3,4-thiadiazol-2-yl)benzamide] | 12.5 ± 1 µM | 81.2 ± 4.1 µM | 6.0 | 
19 | N#CC(=Cc1ccco1)C(=O)Nc1nnc(NC(=O)c2ccccc2)s1 [Compound 7c, N-(5-(2-Cyano-3-(furan-2-yl)acrylamido)-1,3,4-thiadiazol-2-yl)benzamide] | 16.3 ± 1.8 µM | 22.6 ± 3 µM | 0.8 | 
20 | Cc1cc(C)n(-c2nnc(NC(=O)c3ccccc3)s2)c(=O)c1C#N [Compound 9, N-(5-(3-Cyano-4,6-dimethyl-2-oxopyridin-1(2H)-yl)-1,3,4-thiadiazol-2-yl)benzamide] | 39.1 ± 2.7 µM | 50.4 ± 0.9 µM | 2.5 | 
21 | N#CCC(=O)Nc1nnc(NC(=O)c2ccccc2)s1 [Compound 3, N-(5-(2-Cyanoacetamido)-1,3,4-thiadiazol-2-yl)benzamide] | 31.3 ± 5.1 µM | 37.4 ± 2.5 µM | 1.2 | 
22 | Cc1cc(-c2ccccc2)n(-c2nnc(NC(=O)c3ccccc3)s2)c(=O)c1C#N [Compound 10, N-(5-(3-Cyano-4-methyl-2-oxo-6-phenylpyridin-1(2H)-yl)-1,3,4-thiadiazol-2-yl)benzamide] | 19.4 ± 1.5 µM | > 100 µM | 1.7 | 
23 | COc1ccc(C=C(C#N)C(=O)Nc2nnc(NC(=O)c3ccccc3)s2)cc1 [Compound 6b, N-(5-(2-Cyano-3-(4-methoxyphenyl)acrylamido)-1,3,4-thiadiazol-2-yl)benzamide] | 15.9 ± 1.3 µM | 50.4 ± 0.9 µM | 4.9 | sub-G1 percent of cells (MCF-7 cells [2]; DMSO 7.4%): 53.6%; induction of apoptosis (in words) (MCF-7 cells [3]): did not induce apoptosis; necrotic cells (upper left quadrant, UL) (MCF-7 cells [3]): 12.5%
